Results from ChEMBL document CHEMBL3046721, “3-(Arylthiomethyl)isoxazole-4,5-dicarboxamides: chemoselective nucleophilic chemistry and insecticidal activity” (2009).
Active and inactive are the calls of the source.

Tests used:
Aedes aegypti = assay: Insecticidal activity against larvae of Aedes aegypti assessed as mortality after 3 days by high-throughput screening assay; type: functional, organism-based
Summary of the method: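 One-day-old larvae placed in 96-well plates pre-treated with 6 μg/well, applied in 15 μl DMSO-acetone-water (1:1:8) and dried. Plates lidded, held at room temperature, mortality graded 3 days post-treatment. Six replicates per treatment.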

Spodoptera exigua [1] = assay: Insecticidal activity against larvae of Spodoptera exigua fed with artificial diet containing compound assessed as mortality after 6 days by high-throughput screening assay; type: functional; set-up: concentration or dose not given beside the values
Summary of the method: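 Artificial diet (100 μl/well, 96-well) pretreated with 12 μg compound in 30 μl DMSO-acetone-water (2:1:7), dried several hours, then seeded with eggs. Plates covered, kept in dark at 29°C, mortality recorded 6 days post-treatment. Six replicates per treatment.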

Spodoptera exigua [2] = assay: Insecticidal activity against second-instar larval stage of Spodoptera exigua fed with artificial diet containing compound assessed as mortality at 50 ug/cm2 after 5 days by diet-based secondary assay; type: functional; settings: 120 h
Summary of the method: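 Second-instar larvae on 128-well trays with 1 mL diet dosed at 50 μg/cm2, eight wells per treatment under clear plastic. Percent mortality averaged over the eight wells, scored 5 days after assay start; tested only on primary-screen hits (>67% mortality).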

Helicoverpa zea = assay: Insecticidal activity against second-instar larval stage of Helicoverpa zea (corn earworm) fed with artificial diet containing compound assessed as mortality after 5 days by diet-based secondary assay; type: functional, organism-based
Summary of the method: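 Follow-up for primary-screen hits (>67% mortality): 128-well diet trays, 1 mL diet containing selected dosages, second-instar larvae. Wells covered with clear plastic, eight wells per treatment, percent mortality averaged over eight wells at 5 days. Approximate LC50 estimated by probit analysis.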

Structure (SMILES)	mortality (Aedes aegypti)	mortality (Spodoptera exigua [1]) [%]	mortality at 50 µg/cm2 (Spodoptera exigua [2]) [%]	mortality (Helicoverpa zea)
O=C(NCc1ccccc1)c1onc(CSc2ccccc2)c1C(=O)NCc1ccccc1	inactive	67	–	–
C=CCNC(=O)c1c(CSc2ccccc2)noc1C(=O)NCc1ccccc1	inactive	0	–	–
CCCNC(=O)c1onc(CS(=O)(=O)c2ccc(Cl)cc2)c1C(=O)NCCC	inactive	83	0	inactive
CCCNC(=O)c1onc(CS(=O)(=O)c2ccccc2)c1C(=O)NCCC	inactive	100	0	inactive
CC(C)CCNC(=O)c1onc(CSc2ccc(Cl)cc2)c1C(=O)NCCC(C)C	inactive	100	0	inactive
COCCNC(=O)c1c(CSc2ccccc2)noc1C(=O)NCc1ccccc1	inactive	17	–	–
CC(C)NC(=O)c1c(CS(=O)(=O)c2ccc(Cl)cc2)noc1C(=O)NCc1ccccc1	inactive	–	–	–
CC(C)CCNC(=O)c1c(CSc2ccc(Cl)cc2)noc1C(=O)NCc1ccccc1	inactive	67	0	–
O=C(NCc1ccccc1)c1onc(CSc2ccncc2)c1C(=O)NCc1ccccc1	inactive	–	–	–
COc1cccc(SCc2noc(C(=O)NCc3ccccc3)c2C(=O)NCc2ccccc2)c1	inactive	50	–	–
CCCCNC(=O)c1onc(CSc2ccncc2)c1C(=O)NCCCC	inactive	67	0	–
COc1cccc(SCc2noc(C(=O)NCCC(C)C)c2C(=O)NCCC(C)C)c1	inactive	–	–	–
CCCNC(=O)c1onc(CSc2cc(C)cc(C)c2)c1C(=O)NCCC	inactive	50	–	–
CC(C)CCNC(=O)c1onc(CSc2ccc(F)cc2)c1C(=O)NCCC(C)C	inactive	100	38	inactive
CCCCNC(=O)c1onc(CSc2ccccn2)c1C(=O)NCCCC	inactive	–	–	–
CCCNC(=O)c1c(CS(=O)(=O)c2ccc(Cl)cc2)noc1C(=O)NCc1ccccc1	inactive	100	0	inactive
COCCNC(=O)c1onc(CSc2ccc(F)cc2)c1C(=O)NCCOC	inactive	67	0	–
C=CCNC(=O)c1onc(CSc2ccccc2)c1C(=O)NCC=C	inactive	33	–	–
C=CCNC(=O)c1onc(CSc2ccccn2)c1C(=O)NCC=C	inactive	17	–	–
O=C(NCc1ccccc1)c1onc(CSc2ccc(Cl)cc2)c1C(=O)NCc1ccccc1	inactive	67	0	–
COCCNC(=O)c1onc(CSc2cc(C)cc(C)c2)c1C(=O)NCCOC	inactive	–	–	–

Structure (SMILES)	mortality (Aedes aegypti)	mortality (Spodoptera exigua [1]) [%]	mortality at 50 µg/cm2 (Spodoptera exigua [2]) [%]	mortality (Helicoverpa zea)
COCCNC(=O)c1onc(CSc2ccccn2)c1C(=O)NCCOC	inactive	17	–	–
CCCNC(=O)c1onc(CSc2ccccc2)c1C(=O)NCCC	inactive	50	–	–
CCCCNC(=O)c1onc(CSc2ccc(Cl)cc2)c1C(=O)NCCCC	inactive	33	–	–
CC(C)NC(=O)c1onc(CS(=O)(=O)c2ccc(Cl)cc2)c1C(=O)NC(C)C	inactive	97	0	inactive
CCCNC(=O)c1onc(CSc2cccc(OC)c2)c1C(=O)NCCC	inactive	50	–	–
CC(C)CCNC(=O)c1onc(CSc2ccccc2)c1C(=O)NCCC(C)C	inactive	33	–	–
C=CCNC(=O)c1onc(CSc2ccncc2)c1C(=O)NCC=C	inactive	17	–	–
CC(C)NC(=O)c1onc(CS(=O)(=O)c2ccccc2)c1C(=O)NC(C)C	inactive	100	0	inactive
C=CCNC(=O)c1c(CS(=O)(=O)c2ccc(Cl)cc2)noc1C(=O)NCc1ccccc1	inactive	100	38	inactive
Cc1cc(C)cc(SCc2noc(C(=O)NC(C)C)c2C(=O)NC(C)C)c1	inactive	–	–	–
COCCNC(=O)c1onc(CS(=O)(=O)c2ccc(Cl)cc2)c1C(=O)NCCOC	inactive	100	0	inactive
CC(C)NC(=O)c1onc(CSc2ccccc2)c1C(=O)NC(C)C	inactive	67	0	–
C=CCNC(=O)c1onc(CSc2cccc(OC)c2)c1C(=O)NCC=C	inactive	67	0	–
CC(C)NC(=O)c1c(CSc2ccccc2)noc1C(=O)NCc1ccccc1	inactive	83	0	inactive
CCCCNC(=O)c1onc(CSc2cc(C)cc(C)c2)c1C(=O)NCCCC	inactive	–	–	–
C=CCNC(=O)c1c(CSc2ccc(Cl)cc2)noc1C(=O)NCc1ccccc1	inactive	83	0	inactive
COCCNC(=O)c1c(CSc2ccc(Cl)cc2)noc1C(=O)NCc1ccccc1	inactive	17	–	–
CC(C)NC(=O)c1c(CSc2ccc(Cl)cc2)noc1C(=O)NCc1ccccc1	inactive	100	0	inactive
CC(C)NC(=O)c1onc(CSc2ccc(F)cc2)c1C(=O)NC(C)C	inactive	50	–	–
CC(C)NC(=O)c1onc(CSc2ccc(Cl)cc2)c1C(=O)NC(C)C	inactive	83	0	inactive
O=C(NCc1ccccc1)c1onc(CSc2ccc(F)cc2)c1C(=O)NCc1ccccc1	inactive	67	0	–

Structure (SMILES)	mortality (Aedes aegypti)	mortality (Spodoptera exigua [1]) [%]	mortality at 50 µg/cm2 (Spodoptera exigua [2]) [%]	mortality (Helicoverpa zea)
O=C(NCc1ccccc1)c1onc(CSc2ccccn2)c1C(=O)NCc1ccccc1	inactive	67	0	–
COCCNC(=O)c1onc(CSc2ccccc2)c1C(=O)NCCOC	inactive	83	0	inactive
CC(C)CCNC(=O)c1onc(CSc2ccccn2)c1C(=O)NCCC(C)C	inactive	–	–	–
CCCCNC(=O)c1c(CS(=O)(=O)c2ccccc2)noc1C(=O)NCc1ccccc1	inactive	67	0	–
CCCNC(=O)c1onc(CSc2ccc(F)cc2)c1C(=O)NCCC	inactive	33	–	–
COCCNC(=O)c1onc(CSc2ccncc2)c1C(=O)NCCOC	inactive	50	–	–
C=CCNC(=O)c1onc(CSc2ccc(F)cc2)c1C(=O)NCC=C	inactive	67	0	–
CCCNC(=O)c1onc(CSc2ccncc2)c1C(=O)NCCC	inactive	33	–	–
CCCNC(=O)c1onc(CSc2ccccn2)c1C(=O)NCCC	inactive	50	–	–
COCCNC(=O)c1onc(CSc2cccc(OC)c2)c1C(=O)NCCOC	inactive	67	0	–
Cc1cc(C)cc(SCc2noc(C(=O)NCCC(C)C)c2C(=O)NCCC(C)C)c1	inactive	–	–	–
CC(C)CCNC(=O)c1c(CSc2ccccc2)noc1C(=O)NCc1ccccc1	inactive	67	0	–
CC(C)CCNC(=O)c1onc(CSc2ccncc2)c1C(=O)NCCC(C)C	inactive	83	0	–
C=CCNC(=O)c1onc(CSc2cc(C)cc(C)c2)c1C(=O)NCC=C	inactive	17	–	–
COCCNC(=O)c1c(CS(=O)(=O)c2ccccc2)noc1C(=O)NCc1ccccc1	inactive	100	–	inactive
CC(C)NC(=O)c1onc(CSc2ccccn2)c1C(=O)NC(C)C	inactive	50	–	–
C=CCNC(=O)c1onc(CSc2ccc(Cl)cc2)c1C(=O)NCC=C	inactive	17	–	–
CCCCNC(=O)c1onc(CSc2ccc(F)cc2)c1C(=O)NCCCC	inactive	50	–	–
CCCCNC(=O)c1onc(CSc2ccccc2)c1C(=O)NCCCC	inactive	–	–	–
CCCCNC(=O)c1onc(CSc2cccc(OC)c2)c1C(=O)NCCCC	inactive	–	–	–
CCCNC(=O)c1onc(CSc2ccc(Cl)cc2)c1C(=O)NCCC	inactive	50	–	–
